Assay results of several laboratories.
pIC50: −log10 of the molar value. In brackets after ≈: the same amount, converted by molar mass.
Organism: Streptococcus pneumoniae
Observed: microbial growth

SMILES	test	test system	measurement	result
C[C@H]1COCCN1c1nc(NCc2cccnc2C(F)(F)F)c2cccnc2n1	broth dilution		MIC	32 to 64 µg/mL (≈ 79.1 to 158 µM)
CCCCCCCCCCCCCCCCCc1cc(O)cc(O)c1			pIC50	< 3.70
CCCCCCCCCCCCCCCC(=O)NS(=O)(=O)Oc1ccc(CCNC(=O)OC(C)(C)C)cc1	broth dilution	R6	MIC	50 µg/mL (≈ 90.1 µM)
CC(C)CCCCCCCCCCCCCCCc1cc(O)cc(O)c1			pIC50	4.15
CN[C@H](CC(C)C)C(=O)N[C@H]1C(=O)N[C@@H](CC(N)=O)C(=O)N[C@H]2C(=O)N[C@H]3C(=O)N[C@H](C(=O)N[C@H](C(=O)O)c4cc(O)cc(O)c4-c4cc3ccc4O)[C@H](O)c3ccc(c(Cl)c3)Oc3cc2cc(c3O[C@@H]2O[C@H](CO)[C@@H](O)[C@H](O)[C@H]2O[C@H]2C[C@](C)(N)[C@H](O)[C@H](C)O2)Oc2ccc(cc2Cl)[C@H]1O			MIC	0.12 µg/mL (≈ 0.0828 µM)
CN[C@@H]1[C@H](O)[C@H](NC)[C@H]2O[C@@]3(O)C(=O)C[C@@H](C)O[C@H]3O[C@@H]2[C@H]1O	broth dilution	DAW27	MIC	25 µg/mL (≈ 75.2 µM)
COc1ccc2cc1Oc1cc(ccc1OC)CCC(N[C@@H]1CCCc3ccccc31)CCCC2 (some centres unmarked)	broth dilution		MIC	> 100 µg/mL
CNC(=O)Oc1c2c(c(O)c3cc(CN4CCC4)ccc13)C(=O)C1=C(O)[C@]3(O)C(=O)C(C(N)=O)=C(O)[C@@H](N(C)C)[C@@H]3C[C@@H]1C2	broth dilution	ATCC49619	MIC	0.5 µg/mL (≈ 0.824 µM)
